IC50 and Activity data for four compounds are collected here from ChEMBL document CHEMBL1154351, “Aspergillusol A, an alpha-glucosidase inhibitor from the marine-derived fungus Aspergillus aculeatus” (J Nat Prod, 2009).

Activity calls are given as the source filed them. No cut-off for these calls is given here.

A short description of assay [1]: Cytotoxicity against HuCCa1 cells after 4 days by MTT assay. It is filed as functional, cell-based. The conditions noted are these: Homo sapiens, HuCC-A1, 96 h. Summed up:
(§1)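 MTT read-out of viability in human HepG2, HuCCA-1 and A549 cancer cell lines, with doxorubicin as reference drug; IC50 values determined.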

The next assay relates to MOLT-3. The assay can be described thus: Cytotoxicity against human MOLT3 cells by XTT assay. It counts as functional, cell-based. The gist of the method:
(§2)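 XTT read-out of viability in human MOLT-3 and HL-60 cell lines, with doxorubicin as reference drug; IC50 values determined.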

A further assay relates to HepG2. The assay can be described thus: Cytotoxicity against human HepG2 cells after 4 days by MTT assay. It is filed as functional, cell-based. The conditions noted are these: HepG2, 96 h. The gist of the method:
as §1

A further assay deals with HL-60. The assay can be described thus: Cytotoxicity against human HL60 cells by XTT assay. It counts as functional, cell-based. Summed up: as §2
The next assay deals with HuCC-A1. The assay can be described thus: Cytotoxicity against HuCCa1 cells at 240 uM after 4 days by MTT assay. It is filed as functional, cell-based. The conditions noted are these: Homo sapiens.
For assay [2], the system named is A549. Put plainly: Cytotoxicity against human A549 cells at 240 uM after 4 days by MTT assay. It is filed as functional, cell-based.
The nature of assay [3]: Inhibition of Saccharomyces cerevisiae alpha-glucosidase assessed as p-nitrophenol release by colorimetry. The gist of the method:
(§3)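 Colorimetric assay with p-nitrophenyl α-D-glucoside substrate at 1.0 mM final. Enzyme at 0.1 U/mL final for S. cerevisiae α-glucosidase and 0.3 U/mL final for B. stearothermophilus α-glucosidase. Run in triplicate (n = 3), with 1-deoxynojirimycin as standard; IC50 determined.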

A short description of assay [4]: Inhibition of Bacillus stearothermophilus alpha-glucosidase assessed as p-nitrophenol release by colorimetry. The arrangement: species or system Geobacillus stearothermophilus. The gist of the method:
as §3

In assay [5] the test system is A549. Put plainly: Cytotoxicity against human A549 cells after 4 days by MTT assay. It counts as functional, cell-based. The conditions noted are these: A549, 96 h. The gist of the method: as §1
The target of the next assay is T1, Aromatase (Homo sapiens, UniProt P11511).
T1 sequence (P11511 whole entry): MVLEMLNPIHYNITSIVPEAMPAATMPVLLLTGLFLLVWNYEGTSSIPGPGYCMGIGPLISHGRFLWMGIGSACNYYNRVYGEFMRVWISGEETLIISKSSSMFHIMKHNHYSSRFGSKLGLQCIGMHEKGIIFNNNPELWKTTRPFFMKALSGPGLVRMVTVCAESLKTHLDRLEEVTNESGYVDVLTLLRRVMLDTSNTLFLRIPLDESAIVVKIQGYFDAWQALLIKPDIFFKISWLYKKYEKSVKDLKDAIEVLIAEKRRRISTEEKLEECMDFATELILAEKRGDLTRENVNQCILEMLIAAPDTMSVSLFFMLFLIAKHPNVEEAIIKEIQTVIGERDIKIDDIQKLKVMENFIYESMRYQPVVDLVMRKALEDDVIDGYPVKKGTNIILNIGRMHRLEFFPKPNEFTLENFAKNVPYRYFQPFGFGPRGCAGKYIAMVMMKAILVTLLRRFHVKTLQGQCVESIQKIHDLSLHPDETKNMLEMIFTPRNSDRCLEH
The assay can be described thus: Inhibition of aromatase.

`COc1cccc2c1C(=O)c1c(O)c3c(c(O)c1C2=O)C[C@@](O)(C(=O)CO)C[C@@H]3O[C@H]1C[C@H](N)[C@H](O)[C@H](C)O1` [DOXORUBICIN]: the IC50 is 0.64 µM in assay [1], 0.04 µM in the assay on MOLT-3 and 0.37 µM with HepG2.
Turning to `O=C(OC[C@@H](OC(=O)c1ccccc1)[C@@H](COC(=O)c1ccccc1)OC(=O)c1ccccc1)c1ccccc1`, the 50% inhibitory concentration (IC50) in the assay with HL-60 worked out at 44 µM; with HepG2 it was 29 µM. Also, the result in the assay on HuCC-A1 and with A549 [2] was inactive.
For the compound `O=C(OC[C@@H](O)[C@@H](O)COC(=O)/C(Cc1ccc(O)cc1)=N\O)/C(Cc1ccc(O)cc1)=N\O` [ASPERGILLUSOL A], the IC50 was 465 µM in assay [3]; 50 µM in assay [1]; 19 µM in the assay with MOLT-3; 1060 µM in [4]; 74 µM with A549 [5]; above 100 µM at Aromatase. The compound also had an IC50 in the assay on HepG2 above 105 µM.
In the case of `OC[C@H]1NC[C@H](O)[C@@H](O)[C@@H]1O` [DUVOGLUSTAT], the IC50 stood at 222 µM in assay [3] and 0.45 µM in assay [4].
